Source: PubChem BioAssay (several laboratories)
PGE2 EP2 inh = blocks the human prostaglandin E2 receptor EP2; actives 0.52% (n = 260,000); inhibition, % at 25 µM; C6 glioma cells expressing human EP2, cAMP TR-FRET; cells stimulated with saturating PGE2; P43116;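 active = percent inhibition above 40 after rounding to a whole number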;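 note: rat C6 glioma host cells with rolipram phosphodiesterase inhibitor present; the protocol text gives 20 µM as final concentration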
Target sequence (P43116 whole entry, looked up): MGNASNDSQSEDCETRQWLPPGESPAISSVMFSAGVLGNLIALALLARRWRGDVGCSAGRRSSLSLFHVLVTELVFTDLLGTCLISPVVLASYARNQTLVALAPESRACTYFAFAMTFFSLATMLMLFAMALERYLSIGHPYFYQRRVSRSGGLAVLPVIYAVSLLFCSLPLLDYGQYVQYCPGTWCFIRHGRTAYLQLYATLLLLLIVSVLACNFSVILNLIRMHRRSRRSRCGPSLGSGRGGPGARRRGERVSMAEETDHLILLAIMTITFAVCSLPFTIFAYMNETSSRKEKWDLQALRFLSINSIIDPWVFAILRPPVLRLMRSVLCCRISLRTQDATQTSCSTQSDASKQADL
EP2 modulator = EP2 receptor (human) modulation; P43116; EP2-expressing cells, cAMP HTRF FRET, PGE2 co-stimulation; induction, % at 25 µM; actives 0.83% (n = 260,000);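 active = compounds whose cAMP rise, as percent of the full-agonist control response, exceeds 60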;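 note: rat C6 glioma line stably carrying human EP2 under a CMV promoter; the protocol text gives 20 µM as final concentration; 100% = response of wells given 1 µM PGE2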
Hsp70 act = transcriptional activators of Hsp70; HeLa Hsp70 promoter luciferase reporter, luminescence; scaled: vehicle 0, proteasome-inhibitor control 100%; AID 1203; actives 0.04% (n = 200,000); activation, % at 10 µM;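 active = activation above the mean across all tested compounds plus 3 SD, cutoff set per campaign, cut at about 5.5% in these data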;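 note: 100% = MG132 at 30 µM as the positive control and 0% = DMSO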
Dynein transport = dynein cargo transport inhibition; actives 0.47% (n = 220,000); 3617.4 mouse cells, GR-EGFP nuclear translocation imaging; test concentration mostly 20 µM; stimulated with dexamethasone, 1 µM; stronger effect = lower value; z-score, hits read low;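 active = plate z-score of nuclear minus cytoplasmic receptor signal below a set negative limit, without overly bright fluorescence or cell loss, cut at about -3.5 in these data, passing the limit was not always enough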;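 note: z-score of nuclear minus cytoplasmic ring GR-EGFP intensity difference per well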
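Buffer or medium: tet-free, stripped-serum medium; reagent: dexamethasone at 1.0 µM final, 30 min; incubation: 48 h induction, 1 h compound, 30 min dex at 37 °C; measured by: formaldehyde fixation, Hoechst nuclear stain, 10x automated fluorescence imaging; read-out: nuclear-to-cytoplasmic GR-EGFP distribution per well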
EP2 confirm = human EP2 receptor cAMP induction, negative in counter-screens. shares compounds with EP2 modulator. C6 glioma EP2 cells, cAMP HTRF induction; plus low (about EC15) PGE2 agonist. calls only at 20 µM (by protocol). actives 47% (n = 1,300). AID 1080;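 active = cAMP induction above 50% in the main assay while under 30% in all four parallel counter assays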;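 note: rat C6 glioma cells stably expressing human EP2 receptor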
* hit, by the source's call. Only some compounds are listed: those with a hit (about 1.7% of all), similar ones and a draw of the others.

For COC(=O)c1c(NC(=O)c2ccccc2N(C)S(=O)(=O)c2ccccc2)sc2c1CCCC2 the results were PGE2 EP2 inh 0, EP2 modulator 54, Hsp70 act 0 and EP2 confirm inactive.
CCCc1nc(SC2CCCC2)c2c(=O)n(C)c(=O)n(C)c2n1 was read as PGE2 EP2 inh 7, EP2 modulator 79*, Dynein transport -0.66 and EP2 confirm active.
For Cc1nn(-c2ccccc2)c2[nH]c(=O)c(CNc3ccccc3F)cc12 the results were PGE2 EP2 inh 16 and EP2 modulator -17.
For Cc1ccc(C)c2[nH]c(=O)c(C(c3nnnn3CC3CCCO3)N3CCC(C)CC3)cc12 (configuration not stated) the results were PGE2 EP2 inh 13 and EP2 modulator 3.
For CCOc1ccc(N=c2oc3c(OC)cccc3cc2C(=O)Nc2nccs2)cc1 the results were PGE2 EP2 inh 16 and EP2 modulator -60.
For Cc1ccc(-c2cccc(C(=O)NCc3ccccc3)n2)c2ccccc12 the results were PGE2 EP2 inh 5, EP2 modulator 66*, Hsp70 act 0, Dynein transport 0.27 and EP2 confirm active.
Cc1nn(-c2ccc(Cl)cc2)c(=O)c2ccccc12 was read as PGE2 EP2 inh 10, EP2 modulator 24, Hsp70 act 0 and Dynein transport -0.89.
COC(=O)c1ccc(-c2ccco2)n1Cc1ccccc1Cl was read as PGE2 EP2 inh 6, EP2 modulator 71*, Hsp70 act 0, Dynein transport -0.84 and EP2 confirm active.
For CC(C)OC(=O)CSc1nc(C(C)C)nc2ccccc12 the results were PGE2 EP2 inh 15, EP2 modulator 48, Hsp70 act 0 and Dynein transport 0.61.
Screening CCCNC(=O)CSc1nnc2c3cc(C)ccc3n(CC(=O)O)c2n1 returned PGE2 EP2 inh 10 and EP2 modulator 7.
`COc1cccc(C2NC(=O)C(O)=C2C(=O)c2cccs2)c1` (configuration not stated) gave PGE2 EP2 inh 19 and EP2 modulator 16.
Screening C#CCn1c(S(=O)(=O)Cc2ccc(F)cc2)nc(-c2ccccc2)c1-c1ccccc1 returned PGE2 EP2 inh 5, EP2 modulator 65*, Hsp70 act 0, Dynein transport -0.15 and EP2 confirm active.
CCCC(=O)Nc1cc(-c2nc3ccccc3s2)ccc1C was read as PGE2 EP2 inh 9 and EP2 modulator 42.
Screening CC(=O)Nc1nc(-c2ccc(Cl)cc2Cl)cs1 returned PGE2 EP2 inh 12 and EP2 modulator -10.
`CCOC(=O)c1c(CC(C)C)csc1NC(=O)CCl` gave EP2 modulator 74*, Hsp70 act 0, Dynein transport -1.4 and EP2 confirm inactive.
`CC[n+]1c(/C=C2\Sc3ccc4ccsc4c3N2C)ccc2cc(C)ccc21` gave PGE2 EP2 inh 32 and EP2 modulator -61.
Screening CCN(CC)C(=O)c1nn(-c2ccccc2)c2c1C1CCC2(C)C1(C)C (configuration not stated) returned PGE2 EP2 inh 7, EP2 modulator 72*, Hsp70 act 0, Dynein transport -0.013 and EP2 confirm inactive.
`Cc1cc2n(n1)C(c1ccccc1C(F)(F)F)Nc1ccccc1-2` (configuration not stated) gave PGE2 EP2 inh 6 and EP2 modulator 28.
Screening CCc1ccc(Nc2oc(C)cc(=O)c2C(C)=O)cc1 returned PGE2 EP2 inh 24, EP2 modulator 68*, Hsp70 act 0, Dynein transport 0.14 and EP2 confirm inactive.
`CCOCc1nnc(NC(=O)c2ccnc(OC)c2)s1` gave PGE2 EP2 inh 7 and EP2 modulator -32.
Screening CCSc1ncnc2sc3c(c12)CCC3 returned PGE2 EP2 inh 12, EP2 modulator 73*, Hsp70 act 0, Dynein transport 0.34 and EP2 confirm active.
For Cc1cc(C)cc(C(=N)c2ccccc2Cc2cccc3ccccc23)c1 the results were PGE2 EP2 inh 37, EP2 modulator 53 and EP2 confirm inactive.
`CCCC(c1nnnn1Cc1ccccc1)N(Cc1cc2cc(C)ccc2[nH]c1=O)C1CCCC1` (configuration not stated) gave PGE2 EP2 inh 13 and EP2 modulator 24.
O=c1c2ccccc2nc(/C=C/c2ccccc2)n1CCc1ccccc1 was read as PGE2 EP2 inh 7, EP2 modulator 80*, Hsp70 act 0, Dynein transport -1.2 and EP2 confirm active.
`CC(C)Sc1nc2sc3c(c2c2nnc(SCC(=O)NCc4ccco4)n12)CCCC3` gave PGE2 EP2 inh 11, EP2 modulator 58, Hsp70 act 0, Dynein transport -1 and EP2 confirm inactive.
Screening O=C(Nc1ccccc1N1CCCCC1)c1cnccn1 returned PGE2 EP2 inh 5, EP2 modulator 66*, Hsp70 act 0, Dynein transport -0.53 and EP2 confirm active.
CC(C)(C)NC(=O)CN(C(=O)CNC(=O)c1cccs1)c1ccc(Cl)cc1 was read as PGE2 EP2 inh 10 and EP2 modulator -15.
For CN(/N=C\c1ccc(O)c(O)c1)c1nc(-c2ccccc2)cc(-c2ccccc2)n1 the results were PGE2 EP2 inh 9, EP2 modulator 67*, Hsp70 act 0, Dynein transport -1 and EP2 confirm inactive.
For CCN(C(=O)c1c(C)cc(=O)oc1C)c1ccc2c(c1)OCO2 the results were PGE2 EP2 inh 10, EP2 modulator -8, Hsp70 act 0 and Dynein transport 0.32.
For COc1cc(OC)c2c(=O)c(O)c(-c3ccc(OC)c(OC)c3)oc2c1 the results were PGE2 EP2 inh 16 and EP2 modulator -15.
For CCCCCC1C(=O)CCC1CC(=O)OC (configuration not stated) the results were PGE2 EP2 inh 10 and EP2 modulator 13.
Screening Cc1ccc(OCc2nnc(SCC(=O)Nc3ccccc3Br)n2C)cc1 returned PGE2 EP2 inh 9 and EP2 modulator 9.
For CC(C)(C)c1nc(CN2CCCCC2)cc(CN2CCCCC2)c1O the results were PGE2 EP2 inh 15, EP2 modulator -1, Hsp70 act 0 and Dynein transport -0.51.
For CN(C)CCNc1nc2c(c(=O)n(C)c(=O)n2C)n1C the results were PGE2 EP2 inh 15 and EP2 modulator -14.
Screening CCOC(=O)c1c(N)sc(-c2ccccc2)c1C returned PGE2 EP2 inh 8, EP2 modulator 73*, Hsp70 act 0, Dynein transport -0.25 and EP2 confirm inactive.
